Laboratory results as given in ChEMBL document CHEMBL1138107, “Novel non-nucleobase inhibitors of Staphylococcus aureus DNA polymerase IIIC” (Bioorg Med Chem Lett, 2006).
Converted amounts (≈) assume the structure as drawn. The source made the active and inactive calls. The calls are words filed in the database; no cut-off is given here.

What was measured:
[1] = target: T1, DNA polymerase III PolC-type (Staphylococcus aureus) (UniProt P0C1P9); assay: Inhibition of DNA polymerase3C from Staphylococcus aureus at 100 uM
T1 sequence (whole entry): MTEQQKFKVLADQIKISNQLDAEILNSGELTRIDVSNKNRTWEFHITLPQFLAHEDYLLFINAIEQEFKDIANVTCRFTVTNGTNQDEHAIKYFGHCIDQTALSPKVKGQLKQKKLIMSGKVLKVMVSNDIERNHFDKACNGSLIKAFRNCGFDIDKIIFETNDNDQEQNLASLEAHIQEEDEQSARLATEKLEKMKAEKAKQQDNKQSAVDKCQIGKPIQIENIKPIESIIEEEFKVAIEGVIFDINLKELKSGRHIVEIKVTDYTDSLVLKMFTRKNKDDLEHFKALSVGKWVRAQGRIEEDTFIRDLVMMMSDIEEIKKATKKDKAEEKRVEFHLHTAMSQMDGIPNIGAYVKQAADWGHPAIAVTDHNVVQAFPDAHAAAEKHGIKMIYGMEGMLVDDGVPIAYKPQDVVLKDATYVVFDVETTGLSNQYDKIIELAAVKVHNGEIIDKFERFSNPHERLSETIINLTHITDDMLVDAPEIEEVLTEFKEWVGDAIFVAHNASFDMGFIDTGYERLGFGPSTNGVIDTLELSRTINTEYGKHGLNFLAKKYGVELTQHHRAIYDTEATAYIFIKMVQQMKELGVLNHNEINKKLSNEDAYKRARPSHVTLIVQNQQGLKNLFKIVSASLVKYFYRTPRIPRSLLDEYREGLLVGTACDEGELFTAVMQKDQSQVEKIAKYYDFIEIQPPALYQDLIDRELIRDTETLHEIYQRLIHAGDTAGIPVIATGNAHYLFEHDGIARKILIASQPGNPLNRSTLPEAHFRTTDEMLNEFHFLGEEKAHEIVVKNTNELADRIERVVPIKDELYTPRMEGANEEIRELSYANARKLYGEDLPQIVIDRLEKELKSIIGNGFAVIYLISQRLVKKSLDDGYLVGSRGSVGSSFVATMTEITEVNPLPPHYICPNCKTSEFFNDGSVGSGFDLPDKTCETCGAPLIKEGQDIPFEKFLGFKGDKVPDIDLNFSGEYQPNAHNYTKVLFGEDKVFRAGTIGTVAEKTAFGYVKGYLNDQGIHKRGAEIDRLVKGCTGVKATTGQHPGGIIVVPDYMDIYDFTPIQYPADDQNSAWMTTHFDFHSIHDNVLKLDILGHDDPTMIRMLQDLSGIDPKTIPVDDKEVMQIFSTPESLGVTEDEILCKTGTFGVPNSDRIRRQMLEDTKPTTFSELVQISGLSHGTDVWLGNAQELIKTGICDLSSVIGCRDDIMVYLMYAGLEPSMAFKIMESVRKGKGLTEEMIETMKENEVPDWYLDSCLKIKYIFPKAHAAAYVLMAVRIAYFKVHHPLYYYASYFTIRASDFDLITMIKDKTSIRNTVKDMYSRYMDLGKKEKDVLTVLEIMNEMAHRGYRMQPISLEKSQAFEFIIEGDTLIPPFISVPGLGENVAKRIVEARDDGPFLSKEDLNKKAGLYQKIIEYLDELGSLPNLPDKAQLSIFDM
Procedure, shortened: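 PolC oligonucleotide-primed incorporation of [³H]dTTP was run with 125 ng purified enzyme for 30 min at 37 °C. It was quenched with EDTA, filter-bound on DE81 and counted by liquid scintillation. Compounds were screened in triplicate at 10, 50 and 100.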

[2] = target: T2, DNA polymerase III PolC-type (Staphylococcus aureus, UniProt P0C1P9); assay: Inhibition of DNA polymerase3C from Staphylococcus aureus
T2 sequence (P0C1P9 whole entry): T1 sequence (whole entry)
Procedure, shortened: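 Purified PolC (125 ng) started the reaction with a double-stranded oligonucleotide substrate, dATP, dCTP, low dGTP and [³H]dTTP (1 Ci/mmol) in Tris-HCl pH 7.5 buffer with glycerol, EDTA, DTT, IgG and 8 mM MgCl₂. Incubation was 30 min at 37 °C, stopped with 20 mM EDTA, then spotted on DE81 filters, washed and counted by scintillation. IC50 came from a 12-point, roughly 2-fold serial dilution, run in triplicate.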

[3] = tested on: HeLa; assay: Cytotoxicity against HeLa cell line by MTS assay; format: functional, cell-based; conditions: Homo sapiens
Procedure, shortened: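 HeLa cells (2 × 10⁴/well) in DMEM with 1% bovine growth serum were exposed to compound at 100, 50, 25 and 12.5 for 18 h at 37 °C under 5% CO₂. Viability was read as MTS reduction to formazan, by absorbance at 490 nm.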

[4] = tested on: Staphylococcus aureus; assay: Antimicrobial activity against Staphylococcus aureus (RN4220); format: functional; conditions: read-out: MIC
[5] = tested on: Hepatocyte; assay: Cytotoxicity against human hepatocytes by measure of ATP production at 50 uM; format: functional, cell-based
Procedure, shortened: (§1)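 Cryopreserved primary human hepatocytes (1 × 10⁴/well) in Krebs–Henseleit buffer were incubated with compound at 100, 50, 25 and 12.5 for 2 h at 37 °C under 5% CO₂. ATP content was then measured by luminescence after adding luciferin and luciferase.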

[6] = tested on: Hepatocyte; assay: Decrease in ATP productions in human hepatocytes at 100 uM; format: functional, cell-based; procedure, shortened: as §1

| inhibition [1] [%] | IC50 [2] [µM] | MIC [4] [µg/mL] | SMILES | Activity [3] | Activity [5] | Activity [6] |
| --- | --- | --- | --- | --- | --- | --- |
| 74 | 4 | 8 (≈ 21.2 µM) | Oc1nc(Nc2ccc3c(c2)CCC3)nc(O)c1CCCOc1ccccc1 | Not toxic | Toxic | – |
| 75 | – | 8 (≈ 22.1 µM) | Oc1nc(Nc2ccc3c(c2)CCC3)nc(O)c1CCCc1ccccc1 | Not toxic | – | Active |
| 90 | – | 8 (≈ 28 µM) | C=CCc1c(O)nc(Nc2ccc(C)c(CC)c2)nc1O | Not toxic | – | Active |
